Compounds with a hit are over-represented: about 1.7% of the library has one in this group of screens.
C2C12 statin: suppressors of statin myotoxicity in C2C12 myotubes, primary screen, cell-based, single point, plate reader | rescue of ATP level, % at 7.49 µM | 0.78% of 330,000 active | AID 602340, 2012 | C2C12 myotubes + simvastatin, ATP luminescence, 48 h; scaled: DMSO 0, geranylgeraniol control 100;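 active = mean ATP rescue above about 67%, or every replicate alone reaching that limit, limit read from the data, passing the limit was not always enough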;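 note: myotubes were challenged with 10 µM simvastatin during compound exposure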
SR-BI DiI inh: inhibitors of SR-BI mediated HDL lipid uptake, primary screen, ldlA[mSR-BI] cells, fluorescence, single point. AID 488896, 2010. ldlA[mSR-BI] CHO cells, DiI-HDL uptake fluorescence, 3 h. Scavenger receptor class B member 1 (Mus musculus), Q61009. inhibition, % at 12.5 µM. 0.96% of 320,000 active;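 active = mean replicate inhibition of at least 70% and a set share of replicates each scoring 70 or more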
Target sequence (Q61009 whole entry, looked up): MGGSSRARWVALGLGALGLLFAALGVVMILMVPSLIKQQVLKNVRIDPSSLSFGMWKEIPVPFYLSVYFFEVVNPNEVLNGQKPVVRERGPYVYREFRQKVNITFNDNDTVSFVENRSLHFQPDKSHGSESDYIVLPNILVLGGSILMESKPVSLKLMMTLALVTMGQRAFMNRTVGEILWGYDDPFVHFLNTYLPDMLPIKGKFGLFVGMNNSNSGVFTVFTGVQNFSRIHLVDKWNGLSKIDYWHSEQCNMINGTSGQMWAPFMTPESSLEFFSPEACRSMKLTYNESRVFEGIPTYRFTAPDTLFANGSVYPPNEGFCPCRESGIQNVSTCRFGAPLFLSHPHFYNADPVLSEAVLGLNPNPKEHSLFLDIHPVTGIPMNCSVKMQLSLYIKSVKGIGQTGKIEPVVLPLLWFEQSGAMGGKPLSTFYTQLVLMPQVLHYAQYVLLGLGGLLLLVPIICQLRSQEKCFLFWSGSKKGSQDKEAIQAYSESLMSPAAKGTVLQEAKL
Vif imaging: HIV Vif self-association inhibitors, primary screen, imaging, HEK293T, single point; inhibition, % at 7.49 µM; 0.35% of 340,000 active; HEK293T cells, Vif self-association by quenched fluorescence, 24 h; in the data active = inhibition above about 50%, passing the limit was not always enough
SR-BI uptake up: activators of SR-BI mediated DiI-HDL uptake, primary screen, ldlA[mSR-BI] CHO cells, DiI fluorescence | 0.096% of 320,000 active | AID 504775, 2011 | activation, % at 12.5 µM | 3 h; 100 = double the neutral-control signal;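 active = mean replicate activation of at least 60% and every replicate at or above 60%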
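material = CHO ldlA[mSR-BI] cells | medium = Ham's F12 with 0.5% BSA, HEPES 25 mM, pH 7.4 | reagent = fluorescent DiI-HDL, 10 µg/mL final | compound dosing = single-point compound dose | incubation = 3 h, 37 °C | measured by = bottom-read fluorescence, 550/595 nm | measure = HDL uptake via cellular fluorescence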
A number is an active result; - = inactive; . = no result shown.

SMILES | C2C12 statin | SR-BI DiI inh | Vif imaging | SR-BI uptake up
CC(C)C1Oc2ccccc2N(CC(=O)N(Cc2ccccn2)C2CC2)C1=O (configuration not stated) | . | - | - | 369
CC(Sc1nc(-c2ccccc2)cc(C(F)(F)F)n1)C(=O)N1CCOCC1 (configuration not stated) | . | 92.8 | - | -
O=C(O)c1cc(S(=O)(=O)Nc2cccc3ccccc23)c(Cl)cc1Cl | 75 | - | - | -
O=C(NNC(=O)c1ccccc1O)c1ccc(NS(=O)(=O)c2ccc(F)cc2)cc1 | - | 87 | - | -
COCC#Cc1cnc2c(c1)C(=O)N([C@@H](C)CO)C[C@H](C)[C@@H](CN(C)C(=O)CCN1CCCCC1)O2 | - | . | . | .
C[C@H](CO)N1C[C@H](C)[C@H](CN(C)C(=O)c2ccncc2)Oc2cc(C3=CCCCC3)ccc2S1(=O)=O | - | . | . | .
CCc1nnc(NC(=O)c2ccc(OCc3c(C)noc3C)c(OC)c2)s1 | - | 84 | - | -
CN(C)c1ccc(/C=C/C=C2/SC(=S)N(c3ccccc3)C2=O)cc1 | 70 | . | - | .
O=C(c1ccsc1)N1CCCC(N2CCN(c3ccccc3F)CC2)C1 (configuration not stated) | - | - | - | -
O=C(COC(=O)c1c(F)cccc1F)Nc1ccccc1OC(F)F | - | . | 51 | .
COc1ccc2c(c1)OC[C@H]1[C@H]2N2C(=O)c3cc(OC)ccc3NC(=O)[C@@]2(C)[C@H]1c1ccccc1 | - | 73 | - | -
COc1cc(-c2noc(-c3cccc(Cl)c3)n2)cc(OC)c1OC | - | 76 | - | -
Cc1ccc(C(C(=O)NC2CCCC2)N(C(=O)Cc2cccs2)c2ccc3c(c2)OCCO3)cc1 (configuration not stated) | 106 | - | - | -
COc1ccc(NC(=O)/C=C/c2ccc(OC(F)F)cc2)cn1 | - | - | - | -
COc1ccc(N(Cc2cc3ccccc3[nH]c2=O)S(=O)(=O)c2ccccc2)cc1 | 182 | - | - | -
C[C@@H]1CN([C@H](C)CO)C(=O)c2cc(N(C)C)ccc2O[C@@H](C)CCCCO[C@@H]1CN(C)C(=O)Nc1ccc2c(c1)OCO2 | - | . | . | .
COc1ccc(NC(=O)NNC(=O)c2ccc3ccccc3c2O)cc1OC | - | 115.4 | - | -
O=C(NNC(=O)c1cc2ccccc2oc1=O)c1ccccc1 | - | . | 79.1 | .
CSc1ccccc1C(=O)Nc1cccc([N+](=O)[O-])c1 | . | - | - | -
C[C@H](CO)N1C[C@H](C)[C@@H](CN(C)C(=O)Nc2ccccc2)Oc2c(NC(=O)C3CC3)cccc2C1=O | - | . | . | .
CC1(C)N=C(N)N=C(N)N1c1cc(Cl)ccc1Cl | - | . | . | .
CCCC#Cc1cnc2c(c1)C(=O)N([C@H](C)CO)C[C@@H](C)[C@@H](CN(C)Cc1ccc(C(=O)O)cc1)O2 | - | . | . | .
C=CCn1c(=O)/c(=C\c2ccsc2)s/c1=C(/C#N)C(=O)NCCN1CCOCC1 | 112 | - | - | -
CN(C)CCOC1c2ccccc2CCc2ccc3ccccc3c21 (configuration not stated) | . | - | - | 436
COc1cccc(OCC(=O)Nc2ccccc2NC(C)=O)c1 | - | - | - | -
SMILES | C2C12 statin | SR-BI DiI inh | Vif imaging | SR-BI uptake up
C[C@H]1CN([C@@H](C)CO)C(=O)c2cccc(NC(=O)Nc3ccc(F)cc3)c2O[C@@H]1CN(C)Cc1ccccc1 | - | . | . | .
Cc1c(C(=O)Nc2ccccc2)sc2nc(-c3ccccc3)cn12 | - | 77 | - | -
Cc1ccc(S(=O)(=O)N(C)C[C@H]2Oc3ccc(NC(=O)Cc4ccccc4)cc3C(=O)N([C@H](C)CO)C[C@H]2C)cc1 | - | . | . | .
O=C(Nc1ccccc1-c1nnn(CC(=O)N2CCc3ccccc3C2)n1)C1CCC1 | . | - | - | -
CN(C)CCNC(=S)Nc1ccccc1Cl | - | - | 65 | -
Cc1cccc2sc(NC(=O)c3cc(S(=O)(=O)N(C)C)ccc3N3CCCC3)nc12 | - | 76 | - | -
COc1ccccc1N1CCN(C(=O)CCC(=O)N2CCN(c3ccc(F)cc3)CC2)CC1 | - | - | - | -
Cn1cc(C(=O)N/N=C/c2c(O)ccc3ccccc23)ccc1=O | . | 102 | - | -
O=C(N[C@H]1C=C[C@@H](CC(=O)N2CCOCC2)O[C@@H]1CO)c1cccc(F)c1 | - | . | . | .
CO[C@@H](CN(C)S(=O)(=O)c1ccc(Cl)cc1)[C@H](C)CN(C(=O)Nc1ccccc1F)[C@@H](C)CO | - | . | . | .
C[C@@H]1CCCCO[C@@H](CN(C)Cc2ccc(Cl)c(Cl)c2)[C@@H](C)CN([C@H](C)CO)C(=O)c2cc(NC(=O)NC3CCCCC3)ccc2O1 | - | . | . | .
CNc1sc(C(=O)c2cccs2)c(N)c1-c1nc2ccccc2s1 | . | 95.2 | - | -
C[C@H](CO)N1C[C@H](C)[C@H](CN(C)Cc2ccccc2)Oc2c(NS(C)(=O)=O)cccc2C1=O | - | . | . | .
O=C(CCCCn1c(=O)c2ccccc2n(CC(=O)NC2CCCC2)c1=O)NC1CCCC1 | 80.6 | - | - | -
CCOc1ccc(C(=S)N2CCOCC2)cc1OC | - | - | - | -
COc1cccc(OCC(=O)Nc2cc(Cl)ccc2Oc2ccccc2)c1 | . | 87 | - | -
CCOC(=O)/C(C#N)=C/c1cc2ccccc2nc1Cl | - | - | . | -
COc1ccc(S(=O)(=O)NCc2cccs2)cc1 | - | - | - | -
Cc1ccc(NC(=O)CC2COc3ccccc3O2)cc1 (configuration not stated) | 113 | - | - | -
O=C(Cc1n[nH]c(=O)c2ccccc12)NCc1ccc(Cl)cc1 | - | - | - | -
CCOc1ccc(-c2noc(CCC(=O)NC)n2)cc1OCC | 95 | - | - | -
C[C@@H]1CN([C@H](C)CO)C(=O)Cc2cc(NS(=O)(=O)c3ccc(Cl)cc3)ccc2O[C@H]1CN(C)Cc1ccc(C(F)(F)F)cc1 | - | - | - | -
Cc1nn(-c2ccccc2)c(C)c1/C=N/n1cnnc1 | . | - | - | -
Cc1cc(C(=O)Nc2cccc3c2O[C@@H](CN(C)Cc2ccc4c(c2)OCO4)[C@@H](C)CN([C@H](C)CO)C3=O)n(C)n1 | - | . | . | .
COc1cc2oc3ccccc3c2cc1N(CC(=O)N1CCCCC1)S(=O)(=O)c1ccc(C)cc1 | 106.2 | - | - | -
SMILES | C2C12 statin | SR-BI DiI inh | Vif imaging | SR-BI uptake up
CO[C@H]1CN(C)C(=O)c2cc(NS(C)(=O)=O)ccc2OC[C@@H](C)N(C(=O)C2CCC2)C[C@@H]1C | - | . | . | .
O=C(C[C@@H]1CC[C@@H]2[C@H](COC[C@H](O)CN2C(=O)Nc2ccc(F)cc2)O1)NC1Cc2ccccc2C1 | - | . | . | .
COCCNC(=O)C[C@H]1CC[C@H]2[C@@H](COC[C@H](O)CN2S(=O)(=O)c2ccccc2C)O1 | - | . | . | .
COc1cc(OC)c(NC(=O)c2cncn2-c2ccc(F)cc2)cc1Cl | - | 72 | - | -
O=C(OCC(=O)N1CCOCC1)c1ccccc1SCC(=O)N1CCCC1 | 118 | . | - | .
Cc1ccc(-c2cc(C(=O)NCCc3ccc(S(N)(=O)=O)cc3)c3ccccc3n2)cc1 | . | 85.7 | . | -
C[C@@H]1CN([C@@H](C)CO)C(=O)c2cc(C#CC3CCCCC3)cnc2O[C@@H]1CN(C)S(C)(=O)=O | - | . | . | .
CCC(C)C(=O)Nc1nc(C)c(-c2csc(Nc3ccccc3OC)n2)s1 (configuration not stated) | - | 78 | - | -

Compound activity: PubChem BioAssay, Broad Institute
